Measurements published in ChEMBL document CHEMBL1140064, “Anxiolytic-like effects of N,N-dialkyl-2-phenylindol-3-ylglyoxylamides by modulation of translocator protein promoting neurosteroid biosynthesis” (J Med Chem, 2008).

What was measured:
C6 = assay: Induction of pregnenolone biosynthesis in rat C6 cells assessed as increase in pregnenolone level at 40 uM after 2 hrs by ELISA relative to control; type: functional
In short: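 Rat C6 glioma cells grown in DMEM with 10% FBS, 2 mM L-glutamine, penicillin/streptomycin, seeded ~10 000 cells/well. Exposed to compound at 40 µM for 2 h at 37 °C, with DMSO/ethanol ≤0.5% (v/v) kept constant. Pregnenolone secreted into the medium measured by competitive ELISA; mean ± SEM of at least three determinations.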

Translocator protein = Translocator protein (Rattus norvegicus, UniProt P16257); assay: Displacement of [3H]PK11195 from translocator protein in rat kidney mitochondrial membrane; type: cell membranes
Sequence of Translocator protein (P16257 whole entry, looked up): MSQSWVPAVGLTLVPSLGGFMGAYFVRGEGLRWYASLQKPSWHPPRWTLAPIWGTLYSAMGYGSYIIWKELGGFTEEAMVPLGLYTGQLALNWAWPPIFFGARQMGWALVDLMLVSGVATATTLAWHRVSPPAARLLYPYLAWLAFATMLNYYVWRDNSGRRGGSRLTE

Rattus norvegicus [1] = assay: Anxiolytic activity in Sprague-Dawley rat assessed as increase in total number of open arm entries at 30 mg/kg, ip by plus-maze test; type: functional; details: route intraperitoneal
In short: (§1)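 Male Sprague-Dawley rats (180-200 g), group-housed 6/cage at 24 ± 1 °C, 12 h light/dark, free food and water except during testing. Dosed ip. Elevated four-arm maze (two open, two enclosed arms); entries into and time in open arms, and total arm entries, scored over a 5 min session versus vehicle-treated controls.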

Rattus norvegicus [2] = assay: Anxiolytic activity in Sprague-Dawley rat assessed as reduction of total number of open arm entries at 50 mg/kg, ip after 5 mins by plus-maze test; type: functional; details: route intraperitoneal; in short: as §1

| SMILES | Activity (C6) | Ki (Translocator protein) | Activity (Rattus norvegicus [1]) | Activity (Rattus norvegicus [2]) |
| --- | --- | --- | --- | --- |
| CCCN(CCC)C(=O)C(=O)c1c(-c2ccc(Cl)cc2)[nH]c2ccccc12 | 40% |  |  |  |
| CCCCCCN(CCCCCC)C(=O)C(=O)c1c(-c2ccccc2)[nH]c2ccccc12 | 30% |  |  |  |
| CCCCN(CCCC)C(=O)C(=O)c1c(-c2ccccc2)[nH]c2ccccc12 | 23% |  |  |  |
| CCN(Cc1ccccc1)C(=O)C(=O)c1c(-c2ccc(Cl)cc2)[nH]c2ccccc12 | 136% | 1.3 nM |  |  |
| CCCCCCN(CCCCCC)C(=O)C(=O)c1c(-c2ccccc2)[nH]c2c(C)cccc12 | 63% | 1.9 nM |  |  |
| CCN(Cc1ccccc1)C(=O)C(=O)c1c(-c2ccccc2)[nH]c2ccccc12 | 20% | 11 nM |  |  |
| CCCCN(C)C(=O)C(=O)c1c(-c2ccccc2)[nH]c2ccc(Cl)cc12 | 70% | 3.9 nM |  |  |
| CCCCCN(C)C(=O)C(=O)c1c(-c2ccccc2)[nH]c2ccc(Cl)cc12 | 76% | 3.6 nM |  |  |
| CCCN(CCC)C(=O)C(=O)c1c(-c2ccccc2)[nH]c2c(Cl)cccc12 | 0% | 14 nM |  |  |
| CCCCN(CC)C(=O)C(=O)c1c(-c2ccccc2)[nH]c2ccc(Cl)cc12 | 72% | 1.8 nM |  |  |
| CCCCN(C)C(=O)C(=O)c1c(-c2ccc(Cl)cc2)[nH]c2ccc(Cl)cc12 | 67% | 0.15 nM |  |  |
| CCCCCCN(CCCCCC)C(=O)C(=O)c1c(-c2ccccc2)[nH]c2c(Cl)cccc12 | 0% | 2.4 nM |  |  |
| CCCCN(CCCC)C(=O)C(=O)c1c(-c2ccccc2)[nH]c2c(C)cccc12 | 71% | 6 nM |  |  |
| CCN(Cc1ccccc1)C(=O)C(=O)c1c(-c2ccccc2)[nH]c2ccc(F)cc12 |  | 1.33 nM |  |  |
| CCN(Cc1ccccc1)C(=O)C(=O)c1c(-c2ccc(F)cc2)[nH]c2ccc(Cl)cc12 | 0% | 4.01 nM |  |  |
| CCN(Cc1ccccc1)C(=O)C(=O)c1c(-c2ccccc2)[nH]c2c(Cl)cccc12 | 0% | 5 nM |  |  |
| CCCN(CCC)C(=O)C(=O)c1c(-c2ccc(F)cc2)[nH]c2ccc(Cl)cc12 | 42% | 2.83 nM |  |  |
| CCCCN(CCCC)C(=O)C(=O)c1c(-c2ccc(F)cc2)[nH]c2ccc(Cl)cc12 | 37% | 3.05 nM |  |  |
| CCN(Cc1ccccc1)C(=O)C(=O)c1c(-c2ccc(Cl)cc2)[nH]c2ccc(Cl)cc12 | 171% |  |  |  |
| CCN(Cc1ccccc1)C(=O)C(=O)c1c(-c2ccc(C)cc2)[nH]c2ccccc12 | 86% | 2.64 nM |  |  |
| CCN(Cc1ccccc1)C(=O)C(=O)c1c(-c2ccccc2)[nH]c2c(C)cccc12 | 0% | 2.3 nM |  |  |
| CCN(Cc1ccccc1)C(=O)C(=O)c1c(-c2ccccc2)[nH]c2ccc(Cl)cc12 | 85% | 4.6 nM |  |  |

| SMILES | Activity (C6) | Ki (Translocator protein) | Activity (Rattus norvegicus [1]) | Activity (Rattus norvegicus [2]) |
| --- | --- | --- | --- | --- |
| CCCCN(C)C(=O)C(=O)c1c(-c2ccc(Cl)cc2)[nH]c2ccccc12 |  | 11 nM |  |  |
| CCCCN(CC)C(=O)C(=O)c1c(-c2ccc(Cl)cc2)[nH]c2ccccc12 | 32% | 3.6 nM |  |  |
| CCN(C)C(=O)C(=O)c1c(-c2ccc(Cl)cc2)[nH]c2ccc(Cl)cc12 | 0% | 9.54 nM |  |  |
| CCCCN(C)C(=O)C(=O)c1c(-c2ccccc2)[nH]c2ccccc12 | 32% | 53.3 nM |  |  |
| CCN(Cc1ccccc1)C(=O)C(=O)c1c(-c2ccc(C(F)(F)F)cc2)[nH]c2ccccc12 |  | 1 nM |  |  |
| CCCCN(CCCC)C(=O)C(=O)c1c(-c2ccccc2)[nH]c2c(Cl)cccc12 | 0% | 3.4 nM |  |  |
| CCN(Cc1ccccc1)C(=O)C(=O)c1c(-c2ccc(F)cc2)[nH]c2ccccc12 | 96% | 1.68 nM |  |  |
| CCN(Cc1ccccc1)C(=O)C(=O)c1c(-c2ccccc2)[nH]c2ccc([N+](=O)[O-])cc12 | 0% | 18.3 nM |  |  |
| CCCN(CCC)C(=O)C(=O)c1c(-c2ccccc2)[nH]c2ccc(F)cc12 | 66% | 2.67 nM |  |  |
| CCCCN(CCCC)C(=O)C(=O)c1c(-c2ccc(C(F)(F)F)cc2)[nH]c2ccccc12 | 60% | 1.16 nM |  |  |
| CCCCCCN(CCCCCC)C(=O)C(=O)c1c(-c2ccc(C(F)(F)F)cc2)[nH]c2ccccc12 | 85% | 1 nM |  |  |
| CCCCN(CCCC)C(=O)C(=O)c1c(-c2ccc(F)cc2)[nH]c2ccc(F)cc12 | 91% | 4.36 nM |  |  |
| CCCCCCN(CCCCCC)C(=O)C(=O)c1c(-c2ccc([N+](=O)[O-])cc2)[nH]c2ccccc12 | 88% | 0.23 nM |  |  |
| CCCCCCN(CCCCCC)C(=O)C(=O)c1c(-c2ccc(F)cc2)[nH]c2ccc(F)cc12 | 40% | 0.95 nM |  |  |
| CCCCN(CCCC)C(=O)C(=O)c1c(-c2ccc([N+](=O)[O-])cc2)[nH]c2ccccc12 | 64% | 0.27 nM |  |  |
| CCCCCCN(CCCCCC)C(=O)C(=O)c1c(-c2ccccc2)[nH]c2ccc(F)cc12 | 36% | 0.37 nM |  |  |
| CCCN(CCC)C(=O)C(=O)c1c(-c2ccccc2)[nH]c2ccc(OC)cc12 | 45% | 328 nM |  |  |
| CCCN(CCC)C(=O)C(=O)c1c(-c2ccccc2)[nH]c2ccc([N+](=O)[O-])cc12 | 91% | 20.2 nM |  |  |
| CCCCN(CCCC)C(=O)C(=O)c1c(-c2ccccc2)[nH]c2ccc(OC)cc12 | 36% | 65.2 nM |  |  |
| CCCCCCN(CCCCCC)C(=O)C(=O)c1c(-c2ccccc2)[nH]c2ccc(OC)cc12 | 87% | 35.5 nM |  |  |
| CCN(Cc1ccccc1)C(=O)C(=O)c1c(-c2ccccc2)[nH]c2ccc(OC)cc12 |  | 69.5 nM |  |  |
| CCCCCN(C)C(=O)C(=O)c1c(-c2ccc(Cl)cc2)[nH]c2ccccc12 | 65% | 3.4 nM |  |  |

| SMILES | Activity (C6) | Ki (Translocator protein) | Activity (Rattus norvegicus [1]) | Activity (Rattus norvegicus [2]) |
| --- | --- | --- | --- | --- |
| CCCN(CCC)C(=O)C(=O)c1c(-c2ccccc2)[nH]c2c(C)cccc12 | 129% | 25 nM |  |  |
| CCN(C)C(=O)C(=O)c1c(-c2ccccc2)[nH]c2ccccc12 |  | 940 nM |  |  |
| CCN(Cc1ccccc1)C(=O)C(=O)c1c(-c2ccc(F)cc2)[nH]c2ccc(F)cc12 |  | 1.67 nM |  |  |
| CCCCN(CC)C(=O)C(=O)c1c(-c2ccc(Cl)cc2)[nH]c2ccc(Cl)cc12 | 11% | 0.36 nM |  |  |
| CCCCCN(C)C(=O)C(=O)c1c(-c2ccccc2)[nH]c2ccccc12 | 36% | 12.1 nM |  |  |
| CCN(Cc1ccccc1)C(=O)C(=O)c1c(-c2ccc([N+](=O)[O-])cc2)[nH]c2ccccc12 | 103% | 0.55 nM |  |  |
| CCCCCCN(CCCCCC)C(=O)C(=O)c1c(-c2ccc(F)cc2)[nH]c2ccc(Cl)cc12 | 135% | 7.75 nM | 9.8 | 2 |
| CCCCCN(C)C(=O)C(=O)c1c(-c2ccc(Cl)cc2)[nH]c2ccc(Cl)cc12 | 31% | 0.18 nM |  |  |
| CCCN(CCC)C(=O)C(=O)c1c(-c2ccc(F)cc2)[nH]c2ccc(F)cc12 | 17% | 6.73 nM |  |  |
| CCCCCCN(CCCCCC)C(=O)C(=O)c1c(-c2ccccc2)[nH]c2ccc([N+](=O)[O-])cc12 | 115% | 30.3 nM |  |  |
| CCCCN(CCCC)C(=O)C(=O)c1c(-c2ccccc2)[nH]c2ccc([N+](=O)[O-])cc12 | 102% | 21.6 nM |  |  |
| CCCCN(CCCC)C(=O)C(=O)c1c(-c2ccccc2)[nH]c2ccc(F)cc12 | 88% | 4 nM |  |  |
| CCCN(CCC)C(=O)C(=O)c1c(-c2ccc([N+](=O)[O-])cc2)[nH]c2ccccc12 | 70% | 0.95 nM |  |  |
| CCCN(CCC)C(=O)C(=O)c1c(-c2ccc(C(F)(F)F)cc2)[nH]c2ccccc12 | 66% | 1.69 nM |  |  |
| CCCCN(CC)C(=O)C(=O)c1c(-c2ccccc2)[nH]c2ccccc12 | 43% | 12.6 nM |  |  |
| CCCN(CCC)C(=O)C(=O)c1c(-c2ccccc2)[nH]c2ccc(Cl)cc12 | 10% |  |  |  |
| CCCN(CCC)C(=O)C(=O)c1c(-c2ccc(Cl)cc2)[nH]c2ccc(Cl)cc12 | 49% |  |  |  |
| CCCN(CCC)C(=O)C(=O)c1c(-c2ccccc2)[nH]c2ccccc12 | 8% |  |  |  |
| CCC(C)N(C)C(=O)c1cc2ccccc2c(-c2ccccc2Cl)n1 (stereo not given) [PK-11195] | 48% |  |  |  |
| CN1C(=O)CN=C(c2ccc(Cl)cc2)c2cc(Cl)ccc21 [RO-54864] | 41% |  |  |  |
